Data reported in ChEMBL document CHEMBL1152389, “A novel and efficient synthesis of highly oxidized lignans by a methyltrioxorhenium/hydrogen peroxide catalytic system. Studies on their apoptogenic and antioxidant activity” (Bioorg Med Chem, 2009).
Activity calls are given as the source filed them. No cut-off for these calls is given here.

Tests used:
Type in all cases: functional, cell-based
BL-41 = experiment: Induction of apoptosis in human EBV deficient BL41 cells assessed as condensed and fragmented nuclei at 25 to 100 uM after 18 hrs by epifluorescent microscopy
Summary of the method: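 BL41 (EBV-negative Burkitt lymphoma) cells in RPMI with 4 mM L-glutamine, 10% FCS at 37 °C, 5% CO2. Seeded at 3 × 10^5 cells/mL and exposed 18 h to compounds in DMSO (≤0.5% v/v). Cells fixed in 4% p-formaldehyde, stained with DAPI 0.2 µg/mL. At least 500 cells in random fields scored by epifluorescence for condensed/fragmented nuclei.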

E2R [1] = experiment: Antioxidant activity in human E2R cells assessed as intracellular peroxide level at 25 to 100 uM after 1 hr by flow cytometry in presence of DCFH-DA
Summary of the method: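 E2R cells (EBV-positive, apoptosis-resistant isogenic Burkitt line) in RPMI with 4 mM L-glutamine, 10% FCS, 37 °C, 5% CO2. Compounds in DMSO (0.2%) for 1 h in RPMI, then 10 µM DCFH-DA for 20 min at 37 °C. Flow cytometry, excitation 488 nm, emission 533 nm (FL-1), 10,000 events per sample.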

E2R [2] = experiment: Induction of apoptosis in human E2R cells expressing EBV assessed as condensed and fragmented nuclei at 25 to 100 uM after 18 hrs by epifluorescent microscopy
Summary of the method: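 BL41-derived E2R cells (EBV-positive, apoptosis-resistant) grown in RPMI with 4 mM L-glutamine and 10% FCS at 37 °C, 5% CO2. Seeded at 3 × 10^5 cells/mL and exposed to compounds in DMSO (≤0.5% v/v) for 18 h. Cells fixed in 4% p-formaldehyde and stained with DAPI (0.2 µg/mL). Condensed/fragmented nuclei scored in ≥500 cells from random fields by epifluorescence microscopy.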

| SMILES | Activity (BL-41) | Activity (E2R [1]) | Activity (E2R [2]) |
| --- | --- | --- | --- |
| COc1cc([C@H]2c3cc(O)c(OC)cc3C[C@H]3COC[C@@H]32)ccc1O | Active | inactive | Active |
| COc1cc(C[C@H]2CO[C@H](c3ccc(O)c(OC)c3)[C@H]2CO)ccc1O | inactive | – | inactive |
| COc1cc([C@H]2c3cc(O)c(OC)cc3C[C@H]3C(=O)OC[C@H]23)ccc1O | inactive | Active | inactive |
| COc1cc(C[C@H]2COC(=O)[C@@H]2Cc2ccc(O)c(OC)c2)ccc1O | Active | Active | Active |
| COc1cc(C[C@H]2COC(=O)[C@@H]2C(O)c2ccc(O)c(OC)c2)ccc1O (stereo partly specified) | inactive | – | inactive |
| COc1cc(C[C@H]2C(=O)OC[C@@H]2[C@H](O)c2ccc(O)c(OC)c2)ccc1O | inactive | – | inactive |
| COc1cc(C[C@H]2C(=O)OC[C@@H]2Cc2ccc(O)c(O)c2)ccc1O | – | Active | – |
| COc1cc([C@H]2c3cc(O)c(OC)cc3C[C@@H](CO)[C@@H]2CO)ccc1O | inactive | – | inactive |
| COc1cc2c(cc1O)[C@H](c1ccc(O)c(O)c1)[C@H]1COC[C@@H]1C2 | – | inactive | – |
| COc1cc(C(=O)[C@H]2COC(=O)[C@@H]2C(O)c2ccc(O)c(OC)c2)ccc1O (stereo partly specified) | – | – | Active |
| COc1cc(/C=C2\C(=O)OC[C@@H]2C(=O)c2ccc(O)c(OC)c2)ccc1O | – | – | Active |
